Data from ChEMBL document CHEMBL3739273, “Synthesis, biological activity evaluation and molecular docking studies of novel coumarin substituted thiazolyl-3-aryl-pyrazole-4-carbaldehydes” (Bioorg Med Chem Lett, 2015).
≈ marks a conversion by molar mass, not a printed value. Calls of active or inactive are those of the source. No cut-off for these calls is given here.

How the values were obtained:
[1] = Anticancer activity against human DU145 cells assessed as cell viability after 48 hrs by MTT assay; format: functional, cell-based; details: DU-145, 48 h
In short: (§1)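 MTT cytotoxicity assay in human DU-145 prostate, MCF-7 breast and HeLa cervical cancer cell lines. Doxorubicin was the reference drug.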

MCF7 = assay: Anticancer activity against human MCF7 cells assessed as cell viability after 48 hrs by MTT assay; format: functional, cell-based; details: MCF7, 48 h; in short: as §1
HeLa [2] = assay: Anticancer activity against human HeLa cells assessed as cell viability after 48 hrs by MTT assay; format: functional, cell-based; in short: as §1
Bacillus cereus [3] = assay: Antibacterial activity against Bacillus cereus ATCC 14579 assessed as growth inhibition at 100 ug/ml after 24 hrs by agar well diffusion method; format: functional
In short: (§2)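 Agar well diffusion. Compounds were tested at 10, 20, 100, 200 and 300 µg/mL, and the zone of inhibition was measured in mm. Gentamycin sulfate was the reference drug.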

Bacillus spizizenii [4] = assay: Antibacterial activity against Bacillus subtilis ATCC 6633 assessed as growth inhibition at 100 ug/ml after 24 hrs by agar well diffusion method; format: functional, organism-based; in short: as §2
Proteus vulgaris [5] = assay: Antibacterial activity against Proteus vulgaris ATCC 13315 assessed as growth inhibition at 100 ug/ml after 24 hrs by agar well diffusion method; format: functional; details: ATCC 13315, 24 h, read-out: IZ; in short: as §2
Staphylococcus aureus [6] = assay: Antibacterial activity against methicillin-resistant Staphylococcus aureus NCTC 13616 assessed as growth inhibition at 100 ug/ml after 24 hrs by agar well diffusion method; format: functional, organism-based
In short: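 Agar well diffusion assay with compounds applied to wells at several concentrations, including the 100 level reported here. The zone of inhibition was measured in mm. Gentamycin sulfate was the standard drug.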

Klebsiella pneumoniae [7] = assay: Antibacterial activity against Klebsiella pneumoniae ATCC 43816 assessed as growth inhibition at 100 ug/ml after 24 hrs by agar well diffusion method; format: functional; details: ATCC 43816, 24 h, read-out: IZ; in short: as §2
Escherichia coli [8] = assay: Antibacterial activity against Escherichia coli ATCC 8739 assessed as growth inhibition at 100 ug/ml after 24 hrs by agar well diffusion method; format: functional; details: ATCC 8739, 24 h, read-out: IZ; in short: as §2
HeLa [9] = assay: Induction of apoptosis in human HeLa cell assessed as nuclear condensation after 24 hrs by Hoechst 33258 staining based fluorescence microscopic analysis; format: functional
In short: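 HeLa cells treated at 10 µM for 24 h, washed with PBS, then stained with Hoechst 33258 ([…]) for 20 min. Chromatin condensation imaged by fluorescence microscopy with a DAPI filter.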

Escherichia coli [10] = assay: Antibacterial activity against Escherichia coli ATCC 8739 after 24 hrs by microtiter plate method; format: functional; details: ATCC 8739, 24 h
In short: (§3)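 Test concentrations reported in µg/mL. Gentamycin sulfate and ampicillin were the reference drugs.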

Klebsiella pneumoniae [11] = assay: Antibacterial activity against Klebsiella pneumoniae ATCC 43816 after 24 hrs by microtiter plate method; format: functional; details: ATCC 43816, 24 h; in short: as §3
Proteus vulgaris [12] = assay: Antibacterial activity against Proteus vulgaris ATCC 13315 after 24 hrs by microtiter plate method; format: functional; details: ATCC 13315, 24 h; in short: as §3
Staphylococcus aureus [13] = assay: Antibacterial activity against methicillin-resistant Staphylococcus aureus NCTC 13616 after 24 hrs by microtiter plate method; format: functional; details: NCTC 13616, 24 h
Bacillus spizizenii [14] = assay: Antibacterial activity against Bacillus subtilis ATCC 6633 after 24 hrs by microtiter plate method; format: functional; details: ATCC 6633, 24 h; in short: as §3
Bacillus cereus [15] = assay: Antibacterial activity against Bacillus cereus ATCC 14579 after 24 hrs by microtiter plate method; format: functional; details: ATCC 14579, 24 h; in short: as §3
Escherichia coli [16] = assay: Bactericidal activity against Escherichia coli ATCC 8739 after 24 hrs; format: functional; details: ATCC 8739, 24 h, read-out: MBC99.9
In short: (§4)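 MBC determined by a standard MBC protocol alongside the MIC, with values in µg/mL. Gentamycin sulfate and ampicillin were the references.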

Klebsiella pneumoniae [17] = assay: Bactericidal activity against Klebsiella pneumoniae ATCC 43816 after 24 hrs; format: functional; details: ATCC 43816, 24 h, read-out: MBC99.9; in short: as §4
Proteus vulgaris [18] = assay: Bactericidal activity against Proteus vulgaris ATCC 13315 after 24 hrs; format: functional; details: ATCC 13315, 24 h, read-out: MBC99.9; in short: as §4
Staphylococcus aureus [19] = assay: Bactericidal activity against methicillin-resistant Staphylococcus aureus NCTC 13616 after 24 hrs; format: functional; details: NCTC 13616, 24 h, read-out: MBC99.9
In short: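 MBC determined by a standard MBC protocol run alongside the MIC determination. Gentamycin sulfate and ampicillin served as reference drugs.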

Bacillus spizizenii [20] = assay: Bactericidal activity against Bacillus subtilis ATCC 6633 after 24 hrs; format: functional; details: ATCC 6633, 24 h, read-out: MBC99.9; in short: as §4
Bacillus cereus [21] = assay: Bactericidal activity against Bacillus cereus ATCC 14579 after 24 hrs; format: functional; details: ATCC 14579, 24 h, read-out: MBC99.9; in short: as §4
[22] = n-Octanol-phosphate buffer partition coefficient, log P of the compound at pH 7.4 after 30 mins by shake flask method; format: physicochemical
In short: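 Shake-flask partition between n-octanol and 50 mM phosphate buffer, pH 7.4. P calculated and expressed as logP.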

Cytochrome P450 2A6 = target: T1, Cytochrome P450 2A6 (Homo sapiens, UniProt P11509); assay: Inhibition of human microsomal CYP2A6; format: ADME
T1 sequence (P11509 whole entry): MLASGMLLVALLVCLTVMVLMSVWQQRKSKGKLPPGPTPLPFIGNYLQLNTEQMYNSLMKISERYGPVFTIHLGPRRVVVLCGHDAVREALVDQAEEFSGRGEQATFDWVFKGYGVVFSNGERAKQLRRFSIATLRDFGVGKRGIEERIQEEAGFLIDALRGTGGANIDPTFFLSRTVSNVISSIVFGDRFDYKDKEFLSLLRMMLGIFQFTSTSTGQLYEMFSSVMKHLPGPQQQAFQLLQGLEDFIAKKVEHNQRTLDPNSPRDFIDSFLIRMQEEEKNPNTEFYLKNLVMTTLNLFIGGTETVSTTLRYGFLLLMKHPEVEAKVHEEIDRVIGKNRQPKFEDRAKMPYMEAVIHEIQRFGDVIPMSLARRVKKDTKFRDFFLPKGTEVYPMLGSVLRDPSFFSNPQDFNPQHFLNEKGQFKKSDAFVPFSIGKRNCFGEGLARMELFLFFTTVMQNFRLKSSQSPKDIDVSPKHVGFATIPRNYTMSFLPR

HeLa [23] = assay: Anticancer activity against human HeLa cells assessed as cell viability at 10 uM after 48 hrs by MTT assay; format: functional, cell-based

Cc1ccc(-c2nn(-c3nc(-c4cc5cc(Br)cc(Br)c5oc4=O)cs3)cc2C=O)cc1
IC50 [1]: 10.8 µM
IC50 (MCF7): 24.5 µM
IC50 (HeLa [2]): 6.25 µM
growth inhibition (GI) (Bacillus cereus [3]): Active
growth inhibition (GI) (Bacillus spizizenii [4]): Active
zone of inhibition at 100 µg/mL (Proteus vulgaris [5]): 20 mm
growth inhibition (GI) (Staphylococcus aureus [6]): Active
zone of inhibition at 100 µg/mL (Klebsiella pneumoniae [7]): 24 mm
zone of inhibition at 100 µg/mL (Escherichia coli [8]): 22 mm
Activity (HeLa [9]): Active
MIC (Escherichia coli [10]): 86.5 µg/mL (≈ 151 µM)
MIC (Klebsiella pneumoniae [11]): 79.1 µg/mL (≈ 138 µM)
MIC (Proteus vulgaris [12]): 101 µg/mL (≈ 176 µM)
MIC (Staphylococcus aureus [13]): 106 µg/mL (≈ 185 µM)
MIC (Bacillus spizizenii [14]): 92.4 µg/mL (≈ 162 µM)
MIC (Bacillus cereus [15]): 72.8 µg/mL (≈ 127 µM)
MBC (Escherichia coli [16]): 130 µg/mL (≈ 228 µM)
MBC (Klebsiella pneumoniae [17]): 115 µg/mL (≈ 201 µM)
MBC (Proteus vulgaris [18]): 150 µg/mL (≈ 263 µM)
MBC (Staphylococcus aureus [19]): 175 µg/mL (≈ 306 µM)
MBC (Bacillus spizizenii [20]): 150 µg/mL (≈ 263 µM)
MBC (Bacillus cereus [21]): 110 µg/mL (≈ 193 µM)
logD at 0.5 h [22]: 3.34
Ki (Cytochrome P450 2A6): 0.00173 µM

Cc1ccc(-c2nn(-c3nc(-c4cc5cc(Cl)cc(Cl)c5oc4=O)cs3)cc2C=O)cc1
IC50 [1]: 14.7 µM
IC50 (MCF7): 14.6 µM
IC50 (HeLa [2]): 5.75 µM
growth inhibition (GI) (Bacillus cereus [3]): Active
growth inhibition (GI) (Bacillus spizizenii [4]): Active
zone of inhibition at 100 µg/mL (Proteus vulgaris [5]): 18 mm
growth inhibition (GI) (Staphylococcus aureus [6]): Active
zone of inhibition at 100 µg/mL (Klebsiella pneumoniae [7]): 20 mm
zone of inhibition at 100 µg/mL (Escherichia coli [8]): 18 mm
Activity (HeLa [9]): Active
MIC (Escherichia coli [10]): 101 µg/mL (≈ 210 µM)
MIC (Klebsiella pneumoniae [11]): 101 µg/mL (≈ 209 µM)
MIC (Proteus vulgaris [12]): 105 µg/mL (≈ 218 µM)
MIC (Staphylococcus aureus [13]): 116 µg/mL (≈ 240 µM)
MIC (Bacillus spizizenii [14]): 98.2 µg/mL (≈ 204 µM)
MIC (Bacillus cereus [15]): 100 µg/mL (≈ 208 µM)
MBC (Escherichia coli [16]): 150 µg/mL (≈ 311 µM)
MBC (Klebsiella pneumoniae [17]): 150 µg/mL (≈ 311 µM)
MBC (Proteus vulgaris [18]): 210 µg/mL (≈ 435 µM)
MBC (Staphylococcus aureus [19]): 230 µg/mL (≈ 477 µM)
MBC (Bacillus spizizenii [20]): 145 µg/mL (≈ 301 µM)
MBC (Bacillus cereus [21]): 150 µg/mL (≈ 311 µM)
logD at 0.5 h [22]: 3.6
Ki (Cytochrome P450 2A6): 0.00257 µM
growth inhibition (GI) (HeLa [23]): Active
